Screens as filed in PubChem.
This is a sample that favours compounds with a hit; in the whole collection about 12% have one here.
Arbovirus inh: blocks arbovirus infection. arbovirus infection cell-based antiviral screen. inhibition, % at 10 µM. 200,000 tested, 0.37% active. AID 1251; in the data active means inhibition above about 30%
CHOP inhibitor: blocks CHOP induction under ER stress; CHO-K1 CHOP-promoter luciferase, tunicamycin-induced, 15-18 h; inhibition, % at 10 µM; 220,000 tested, 3.8% active;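 active means compounds that reduced the stress-induced luciferase reporter signal by more than about 70% of percent inhibition, limit read from the data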
Rad51 HR inh: blocks human Rad51 in homologous recombination. Q06609. hRad51 DNA strand exchange, fluorescence dequenching. inhibition, % at 10 µM. 200,000 tested, 0.085% active. AID 1385;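 active means inhibition above 40% at the single screening dose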
Target sequence (Q06609 whole entry, looked up): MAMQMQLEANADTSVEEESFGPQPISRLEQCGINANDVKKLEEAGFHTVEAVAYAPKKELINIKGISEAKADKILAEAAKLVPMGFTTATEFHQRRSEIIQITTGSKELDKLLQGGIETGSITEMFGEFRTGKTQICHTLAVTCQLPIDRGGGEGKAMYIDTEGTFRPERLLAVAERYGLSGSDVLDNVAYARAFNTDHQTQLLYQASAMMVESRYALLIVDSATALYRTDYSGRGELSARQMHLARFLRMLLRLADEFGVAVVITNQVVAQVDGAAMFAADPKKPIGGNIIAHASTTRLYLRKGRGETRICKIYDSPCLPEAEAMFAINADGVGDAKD
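material = hRad51 filaments on single-stranded DNA | timing = filaments 15 min 37 °C, then compound 30 min | signal = FRET fluorescence dequenching, excitation 485 nm, emission 520 nm | benchmarks = control wells and blank wells on each plate | evaluation = percent inhibition relative to plate controls and blanks | compound = 10 µM final, single point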
Wee1 degr inh: inhibitors of human Wee1 degradation. HeLa Luc-Wee1K328M stability, luciferase luminescence; 100% = proteasome inhibitor MG132 effect. reporter increase, % at 5 µM. 220,000 tested, 1.2% active;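 active means activation above the mean of all tested compounds plus 3 SD, set per screening run, cut at about 8.8% in these data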;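 further: cells exposed to compound for 20 h before luminescence read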
PKD1 kinase inh: blocks activity of human protein kinase D1; 200,000 tested, 0.056% active; Q15139; inhibition, % (no concentration beside the values); AID 797; PKD1 kinase fluorescence polarization assay
L major viab: inhibitors of Leishmania major promastigote growth; inhibition, % at 10 µM; Leishmania major promastigotes, resazurin fluorescence viability; 200,000 tested, 9% active;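 further: promastigotes grown with compound for 44 hours at 28 °C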
Of the large screens only hits and unclear results are named; the others gave an inactive call. Unless noted, no stated cut-off is given here; in the data, active means inhibition above about 50%; inactive means the rest.

COc1ccc(/C=C/c2nc(-c3ccccc3O)n[nH]2)cc1OC	Arbovirus inh 30
O=c1cc(CCl)nc2sc3ccccc3n12	none
CNC(=O)COC(=O)c1ccccc1Nc1ccccc1	none
NC(=O)CCC(NS(=O)(=O)c1ccc(Cl)cc1)C(=O)NCc1ccc(Cl)cc1 (stereo unspecified)	L major viab 60.2
Cc1ccc(C2=NC3(CCCC3)N=C2SCC(=O)Nc2ccc3c(c2)OCCO3)cc1	L major viab 73 (no result: Rad51 HR inh)
CC(C)C(C(=O)NCc1ccco1)N(C(=O)CNS(=O)(=O)c1ccc(Cl)cc1)C1CCCC1 (stereo unspecified)	L major viab 89
CCOC(=O)C(NC(=O)NCc1ccccc1OC)(OCC)C(F)(F)F (stereo unspecified)	none
CC(=O)Nc1ccc(-c2csc(NC(=O)CCCc3cccs3)n2)cc1	L major viab 75.4
CCOc1ccccc1NC(=O)Nc1ccc(Br)cc1C	none (no result: Rad51 HR inh)
CC(C)(C)NC(=O)COC(=O)c1ccc(Cl)c(S(N)(=O)=O)c1	none
COc1ccc(NC(=O)COC(=O)CCNS(=O)(=O)c2ccccc2)cc1OC	none
COc1ccc(/C=C(\C#N)C(=O)OCC(=O)NC2CC2)cc1	none
C/C(=N\Nc1cccc(C(F)(F)F)c1)c1ccc(O)cc1	none
N#Cc1cnc2c(-c3ccccc3)c(-c3ccccc3)nn2c1N	CHOP inhibitor 78
c1ccc(-c2cccc(-c3ccccn3)n2)nc1	L major viab 100 (no result: CHOP inhibitor)
COc1ccc(C)cc1NC(=O)C(NC(=O)c1cc(OC)c(OC)c(OC)c1)C(C)C (stereo unspecified)	none
CCN(CC)S(=O)(=O)c1cc(C(=O)Nc2cc(Cl)ccc2N2CCN(C)CC2)ccc1Cl	L major viab 100
CCOC(=O)c1sc2nc3c(SCCC#N)cc(C(=O)c4cc(F)ccc4O)cn3c(=O)c2c1C	L major viab 63
Cc1ccc([C@H]2C(C#N)=C(N)Oc3cc(C)oc(=O)c32)o1	L major viab 100.0 (no result: Rad51 HR inh)
Cc1cc(C)cc(Oc2ccccc2CO)c1	none
C[N+]1(CC(O)COCC2COc3ccccc3O2)CCOCC1 (stereo unspecified)	none
O=C(NC(=S)N1CCCc2ccccc21)c1ccc(Br)cc1	none
C=CCNC(=O)c1onc(CSc2cccc(OC)c2)c1C(=O)NCC=C	none (no result: Arbovirus inh, Wee1 degr inh, PKD1 kinase inh, L major viab)
CC1=C(C(=O)Nc2ccccn2)C(c2ccc(Cl)cc2)NC(=S)N1 (stereo unspecified)	Wee1 degr inh 9.9
O=C(CCl)NCc1cc(-c2ccc(Cl)cc2)no1	L major viab 71
COc1ccc(NC(=S)N2CCN(C/C=C/c3ccccc3)CC2)cc1OC	L major viab 74
Cc1ccccc1CN1CCN(S(=O)(=O)c2ccc(F)cc2)CC1	CHOP inhibitor 88
Cc1ccc(OC(=O)CCN2C(=O)c3ccccc3C2=O)cc1C	none (no result: Rad51 HR inh)
O=C(CSc1ncnc2c1oc1ccccc12)Nc1cccc(C(F)(F)F)c1	CHOP inhibitor 79
CC1CC(C)CN(CCCSc2ccccc2)C1 (stereo unspecified)	L major viab 92
Cc1cc(=O)n2ccsc2n1	none (no result: Rad51 HR inh)
CSc1ncccc1C(=O)OCC(=O)NCc1ccc2c(c1)OCO2	none
CCc1nc(NCCCCCO)c2nnn(Cc3ccccc3F)c2n1	none
O=C(CN1CCN(c2ccc(O)cc2)CC1)Nc1cc(S(=O)(=O)N2CCCCC2)ccc1Cl	L major viab 99
CCn1c2ccccc2c2cc(NC(=O)CSc3nnc(-c4ccccc4OC)n3N)ccc21	none
CN(C)CCNC(=O)c1ccc2c(c1)N(Cc1ccc(F)cc1)CCS2	L major viab 100
O=c1[nH]c2cc3c(cc2cc1CN(Cc1cccnc1)Cc1nnnn1Cc1ccco1)OCCO3	none
COc1cc(CN2CCCC(C(=O)c3ccc4c5c(cccc35)CC4)C2)cc(OC)c1O (stereo unspecified)	L major viab 99
COc1ccccc1NC1=Nc2cccc3cccc1c23	none (no result: Arbovirus inh, Rad51 HR inh, PKD1 kinase inh, L major viab)
Cc1cccc(Nc2cc(C)c3c(O)cccc3n2)c1C	L major viab 99.2 (no result: Rad51 HR inh)
COc1cc(CC(=O)N/N=C/c2ccc([N+](=O)[O-])cc2)c([N+](=O)[O-])cc1OC	none
S=C(NCC1CCCCC1)Nc1ccc(Oc2ccccc2)cc1	CHOP inhibitor 73, L major viab 90
Oc1cccc(/C=N/Nc2ncnc3c2ncn3Cc2ccccc2)c1	L major viab 66
Cc1ccc(Oc2ccc(NC(=O)CSc3n[nH]c(N)n3)cc2)cc1	L major viab 58.7
Cc1oc2c(CN3CCCC3)c(O)ccc2c(=O)c1-c1ccc(Cl)cc1	L major viab 96.8
Cc1cc2cc(CNC(=S)NC3CCCCC3)ccc2[nH]1	Wee1 degr inh 9.9
COc1cccc(C2=NNC(=NCc3ccccc3)SC2)c1	none
Fc1ccc(-n2cc(CNCCc3ccncc3)c(-c3ccccc3Cl)n2)cc1	L major viab 64.0
Cn1c(=O)c2c(nc(NCCCN3CCOCC3)n2Cc2ccc(Cl)cc2)n(C)c1=O	L major viab 58 (no result: Arbovirus inh, CHOP inhibitor)
Cc1nc(C(=O)NC2CCCCC2)sc1C1(C)CC(c2cccnc2)=NO1 (stereo unspecified)	none (no result: Arbovirus inh, CHOP inhibitor, Wee1 degr inh, PKD1 kinase inh, L major viab)
COc1ccccc1NC(=O)N1CCCC1	none
CCOc1ccc2nc(N/C(N)=N/C(=S)Nc3cccc(C)c3)nc(C)c2c1	L major viab 60
COCc1nc(-c2ccc(-c3ccc(OC)cc3)nc2OC)no1	none
O=C(c1ccc(C(F)(F)F)cc1)C1CCCN(C(=O)CN2C(=O)CSC2=O)C1 (stereo unspecified)	Wee1 degr inh 9.8 (no result: Rad51 HR inh)
Cc1ccc(Cn2c(CN(C)Cc3ccccc3)nc3c2c(=O)n(C)c(=O)n3C)cc1	L major viab 73
COc1ccc2cc3c(N)nn(C(=O)c4ccc(F)cc4)c3nc2c1	none (no result: Arbovirus inh, PKD1 kinase inh, L major viab)
CC(C)[C@H](Nc1nc(-c2ccccc2)nc2c1oc1ccccc12)C(=O)O	none
COc1cc(NC(=S)N2CCN(c3ccccn3)CC2)c(OC)cc1Cl	none
CCCNC(=S)N1CCC(c2nc3cc(C)c(C)cc3[nH]2)CC1	none
CCC(=O)Nc1ccc2c(c1)ncn2-c1ccc(C)cc1	none
COc1ccc(-c2cc(-c3ccco3)[nH]c(=O)c2C#N)cc1OC	none (no result: Arbovirus inh, PKD1 kinase inh, L major viab)
C/C(=N\NC(=O)C1COc2ccccc2O1)c1cc2ccccc2o1 (stereo unspecified)	none
COc1ccc(/C(C)=N/NC(=O)c2ccc(NS(=O)(=O)c3cccs3)cc2)cc1	none (no result: Arbovirus inh, PKD1 kinase inh, L major viab)
Cc1ccc(-n2c(SCC(=O)c3c(N)n(C)c(=O)n(C)c3=O)nc3sc4c(c3c2=O)CCCC4)c(C)c1	CHOP inhibitor 73
CC1=CC(C)(C)Nc2ccc(OC(=O)C(Cc3ccccc3)N3C(=O)c4ccccc4C3=O)cc21 (stereo unspecified)	L major viab 99
CCn1nnnc1SCC(=O)N1c2ccccc2CCc2ccccc21	L major viab 53
COc1cccc(OCCCN2CCCCC2)c1	L major viab 96
COc1cc2c(cc1OC)CN(c1ccc(-c3ccccc3OC)nn1)CC2	L major viab 100
COc1cc(Cl)c(C)cc1NC(=O)CCCn1c(=O)oc2ccccc21	L major viab 53
COc1ccc(-c2cc(C(=O)Nc3c(C)nn(Cc4ccc(Cl)cc4)c3C)no2)cc1	CHOP inhibitor 80.8
Cc1ccc(NC(=S)N2CCCCC2CO)cc1C (stereo unspecified)	none (no result: Rad51 HR inh)
COc1ccc(CC(=O)n2nc(-c3ccc(Cl)cc3)nc2NCc2ccco2)cc1	none
O=C(O)Cc1ccc(N=Nc2c(O)c(C(=O)O)cc3ccccc23)cc1	none (no result: Arbovirus inh, PKD1 kinase inh, L major viab)
